# Compound activity as filed in PubChem.
# Mdm2 ligase inh: MDM2-luciferase reporter signal enhancers, primary screen, MDM2 E3 ligase inhibitor project, cell-based, luminescence, 1536-well | E3 ubiquitin-protein ligase Mdm2 (Homo sapiens), Q00987 | cell-based MDM2 ubiquitination luciferase reporter, 2 h; 0 = plate control, 100 = twice control, blank-subtracted | AID 1230, 2008 | 0.11% of 210,000 active | signal enhancement, % at 5 µM;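 active means signal enhancement of 30% or more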;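 further: luminescence tracks abundance of the self-degrading MDM2-luciferase fusion protein; higher signal means inhibition of MDM2 E3 ligase activity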
# Target sequence (Q00987 whole entry, looked up, the tested form may be a part): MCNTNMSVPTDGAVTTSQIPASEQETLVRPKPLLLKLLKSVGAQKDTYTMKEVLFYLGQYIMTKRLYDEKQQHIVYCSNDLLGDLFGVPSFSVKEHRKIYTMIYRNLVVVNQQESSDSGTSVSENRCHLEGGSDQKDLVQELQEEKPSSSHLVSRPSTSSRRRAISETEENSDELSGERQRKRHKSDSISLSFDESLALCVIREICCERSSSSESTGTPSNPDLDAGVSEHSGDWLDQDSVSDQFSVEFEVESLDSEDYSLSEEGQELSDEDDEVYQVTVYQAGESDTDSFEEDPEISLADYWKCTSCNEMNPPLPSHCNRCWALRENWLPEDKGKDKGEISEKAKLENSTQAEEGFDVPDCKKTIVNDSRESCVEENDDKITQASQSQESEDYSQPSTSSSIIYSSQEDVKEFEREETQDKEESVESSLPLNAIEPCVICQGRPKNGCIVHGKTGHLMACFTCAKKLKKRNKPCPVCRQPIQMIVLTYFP
#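 Assay system: mammalian cells stably expressing self-ubiquitinating, self-degrading MDM2 E3–luciferase fusion. Quantity: 2000 cells in each well. Medium: DMEM culture medium. Compound dosing: single-point 5 µM. Timing: cell settling 4 h, compound treatment 2 h, both 37 °C. Technique: luciferase luminescence. Read-out basis: percent signal gain over controls, blank-subtracted. Benchmarks: plate controls and plate blanks.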
# AHR activator: AHR activators, primary screen, cell-based, luminescence, luciferase reporter, human; Aryl hydrocarbon receptor (Homo sapiens), P35869; 2.5% of 320,000 active; activation, % at 5 µM; AHR-responsive luciferase reporter cells; in the data active means activation above about 47%;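 further: 0% = vehicle wells and 100% = reference agonist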
# PERK inh: block of dimerizer-induced PERK translation repression, primary screen, PERK inhibitor project, CHO PERK-DD cells, SEAP luminescence, HTS. Eukaryotic translation initiation factor 2-alpha kinase 3 (Homo sapiens), Q9NZJ5. CHO PERK-DD fusion, SEAP luminescence translation reporter. inhibition, % at 5.6 µM. 0.17% of 220,000 active;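 active means inhibition above the mean inhibition of all tested compounds plus 3 SD, set separately per screening campaign, cut at about 2.9% in these data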;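 further: PERK kinase domain activated by AP20187 dimerizer at 100 nM; 0% = DMSO with dimerizer and 100% = rapamycin at 8.4 µM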
# APP 5'UTR act: activators of APP 5'UTR luciferase reporter, primary screen, SH-SY5Y cells; 1% of 190,000 active; activation, % at 2 µM; AID 1276, 2008; SH-SY5Y APP 5'UTR luciferase reporter, luminescence; zero percent = DMSO vehicle wells;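 active means activation above a set limit, based on mean plus 3 SD of controls, cut at about 140% in these data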
# STAT1 act: STAT1 signaling activators, primary screen, cell-based, HTS, luciferase reporter | NIH 3T3 STAT1-luciferase reporter, IFN-gamma, luminescence; 100% = IFN-gamma alone, no compound | activation (% of control), % at 5.5 µM | 2.6% of 200,000 active;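 active means activation above the screen-wide mean activation plus 3 SD, cut at about 130% in these data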;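 further: raw ratio to IFN-gamma control signal so 100% means no change and 0% no light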
# NF-kB expr up: activators of NF-kB expression in neurons, primary screen, cell-based, HTS | fold change at 12.5 µM | human neuronal cells, NF-kB reporter expression; active compounds read high | 1.6% of 190,000 active; in the data active means fold change above about 3.3
# Active calls of the source: *; nt = no result shown. An excerpt weighted towards active compounds, which were near 4.5% of everything screened.
SMILES,Mdm2 ligase inh,AHR activator,PERK inh,APP 5'UTR act,STAT1 act,NF-kB expr up
COc1ccc(N(C(=O)c2ccco2)C(C(=O)NC2CCCC2)c2cc(OC)c(OC)c(OC)c2)cc1 (stereo not drawn),nt,0.2,nt,nt,nt,nt
Cc1ccccc1Nc1nc(N)nc(CN(C)Cc2ccccc2Cl)n1,-5.5,16.0,-1.2,-11.7,100.4,1.61
Cc1ccc(-n2nnc(-c3nccs3)n2)cc1,nt,-6.7,0.4,117.9,23.9,2.53
COc1ccc(-c2cc3cc(OC)c(OC)cc3cn2)cc1,nt,64.5*,nt,nt,nt,nt
CCCCOc1ccc(C(=O)NCCc2cccs2)cc1,-25.9,20.2,1.8,52.8,134.5*,2.53
COc1cc(NC(=O)Nc2ccc3c(c2)OCO3)cc(OC)c1OC,2.3,75.6*,0.7,-4.7,104.0,0.91
Cc1sc2nc(SCC(=O)N3CCOCC3)[nH]c(=O)c2c1-c1ccccc1,nt,48.6*,nt,nt,nt,nt
O=C(COc1ccc2c(c1)OCO2)Nc1nccs1,nt,59.4*,nt,nt,nt,nt
Oc1ccccc1C1NN=C(c2ccccc2)S1 (stereo not drawn),nt,40.8,nt,nt,nt,nt
CCc1ccc(/C=N\NC(=O)c2ccc(Br)o2)s1,-3.1,31.7,0.6,49.9,146.0*,2.92
N/C(=N\OC(=O)c1ccc2ccccc2c1)c1ccncc1,-89.9,-2.1,-0.1,149.2*,147.8*,1.16
Cn1c(-c2ccc(Cl)cc2)cnc1N,-17.6,1.0,0.1,11.7,96.3,1.36
CCCCCc1ccc(-c2ccc(OC)cc2)nc1,-5.2,-4.5,1.2,127.7,139.5*,3.37*
Cc1nnc(N/N=C/c2c(Cl)cccc2Cl)n1N,1.8,12.5,0.3,-4.0,105.5,1.04
Cc1ccc(C(=O)Nc2nc3ccc(S(C)(=O)=O)cc3s2)s1,-20.1,0.7,0.4,32.7,145.6*,2.51
O=c1[nH]nc(SCCS(=O)(=O)c2ccc(F)cc2)n1-c1ccc2c(c1)OCCO2,-19.9,-1.0,0.3,nt,nt,nt
CC1=CC2=NC(=O)CC(C)(C(=O)N(CC(=O)NC(C)C)C3CCCC3)N2C=C1 (stereo not drawn),-1.1,2.4,0.1,-3.2,95.8,1.28
COC(=O)CCC(=O)Nc1ccc(S(=O)(=O)Nc2cc(OC)nc(OC)n2)cc1,nt,73.5*,nt,nt,nt,nt
CCC(c1nnnn1Cc1ccc(F)cc1)N(CCCO)Cc1cc2cc3c(cc2[nH]c1=O)OCO3 (stereo not drawn),-9.5,72.7*,0.5,5.8,101.0,1.06
Cc1cccc(-c2c3c(=O)n(C)c(=O)n(C)c3c3cccnn23)c1,-9.3,59.8*,0.2,0.7,99.1,0.78
O=C(OCC(=O)N1CCC(Cc2ccccc2)CC1)c1cc(Cl)ccc1O,nt,1.3,nt,nt,nt,nt
CCOC(=O)N1CCN(c2nc(C)cc(C(F)(F)F)n2)CC1,8.4,2.9,0.6,23.9,89.4,4.86*
O=C(O)Cn1cc(/C=c2/sc3nc4ccccc4n3c2=O)c2ccccc21,-18.0,6.8,1.9,64.8,131.0*,1.76
O=C(CNC(=O)c1ccccc1)OCc1ccc([N+](=O)[O-])cc1,9.6,5.6,1.4,8.1,104.5,1.07
COC(=O)c1ccccc1NC(=O)c1c(Br)cnn1C,9.2,2.7,0.9,-1.8,110.6,1.18
SMILES,Mdm2 ligase inh,AHR activator,PERK inh,APP 5'UTR act,STAT1 act,NF-kB expr up
CCn1cc(Cl)c(C(=O)Nc2ccccc2C(N)=O)n1,-19.3,54.5*,0.6,21.6,104.8,1.82
Cc1cc(C)c(C#N)c(SCc2nc3ccccc3[nH]2)n1,-19.6,67.7*,-2.1,147.6*,116.9,2.9
COc1ccc(CCNC(=O)c2cccc(NC(=O)CC3SC(N4CCCCC4)=NC3=O)c2)cc1OC (stereo not drawn),nt,5.8,nt,nt,nt,nt
Cn1c(C(O)c2ccc(Br)cc2)nc(Cl)c1Cl (stereo not drawn),-12.2,61.5*,2.2,nt,nt,nt
CCCNC(=O)Nc1nc2ccccc2s1,nt,7.6,1.2,nt,nt,nt
O=C(Nc1nnc(SCC(=O)N2CCCc3ccccc32)s1)c1cccc2ccccc12,-1.4,4.6,0.3,7.5,99.0,0.92
O=C(Nn1cnnc1)c1cc(Br)ccc1Cl,nt,-1.7,nt,nt,nt,nt
O=C1CN(C(=O)CN2CCCC2)C(c2ccccc2)c2cc(Br)ccc2N1 (stereo not drawn),-3.1,30.1,0.5,7.6,95.3,1.04
CSc1nc(O)c(C2OC(=O)c3ccccc32)c(=O)[nH]1 (stereo not drawn),1.4,-1.3,2.9*,-2.4,96.3,1.3
Cc1ccc(C(=O)Nc2ccc3cn[nH]c3c2)cc1S(=O)(=O)N1CCOCC1,nt,16.6,1.1,1.6,129.5*,nt
COc1ccc(CC(=O)OCC(=O)NCc2ccco2)cc1OC,nt,-2.5,nt,nt,nt,nt
Cc1ccc(C(=O)Nc2ccc3c(c2)OCCO3)o1,2.3,6.4,0.5,107.2,109.5,4.01*
CCC1CCCCN1C(=O)CCC(=O)Nc1nnc(C(F)(F)F)s1 (stereo not drawn),nt,3.5,nt,nt,nt,nt
Cc1ccc(NC(=O)c2ccc(CSc3nccc(C)n3)cc2)cc1,-15.3,7.0,0.3,18.6,98.9,1.01
COc1cccc2sc(NC(=O)c3ccc(Br)s3)nc12,-9.0,71.4*,-0.5,-8.8,125.4,1.97
Cc1cccc(-c2nnn3c2nc(NCCc2ccc(S(N)(=O)=O)cc2)c2ccccc23)c1,-13.2,50.2*,0.2,17.3,99.0,0.41
Cc1cc(C(=O)COC(=O)c2ccccc2Br)c(C)n1CC1CCCO1 (stereo not drawn),nt,-2.8,-0.1,nt,nt,nt
CC(C)(C)C1CCc2c(C(=O)NNC(=O)CCC(=O)O)csc2C1 (stereo not drawn),-8.2,-1.6,1.2,25.2,104.8,1.1
N#CC1(NC(=O)COC(=O)C23CC4CC(CC(O)(C4)C2)C3)CCCCC1,nt,-0.7,nt,nt,nt,nt
Cc1ccc(CN2C(=O)C(C)Nc3ncnc(N4CCN(c5ccccn5)CC4)c32)cc1 (stereo not drawn),nt,60.1*,nt,nt,nt,nt
O=C(Nc1ccccc1Cl)c1ccccc1Cl,-6.1,-0.4,1.2,11.7,107.7,1.3
COc1ccc(NC(=O)C(=O)NCCO)cc1Cl,-7.2,59.0*,0.8,-2.8,109.0,1.16
O=C(c1ccccc1)n1c(=O)cc[nH]c1=O,nt,3.8,nt,nt,nt,nt
N#Cc1cc2c(nc1SCc1nc3ccccc3[nH]1)CCC2,-74.3,25.6,-1.2,248.0*,127.3,1.55
COc1ccccc1CNC(=O)CSc1nnc2ccc(-c3cccnc3)nn12,-3.5,11.1,0.0,-5.8,98.6,1.03
Cc1cc(-c2nnc(CCC(=O)NCCc3ccccc3F)o2)no1,nt,0.2,nt,nt,nt,nt
COc1ccc(C2c3[nH]c4ccccc4c3CCN2Cc2ccoc2)c(F)c1 (stereo not drawn),-2.9,47.3*,-0.3,-4.7,97.9,0.87
